Test results: ChEMBL document CHEMBL1157534, “Discovery of novel, potent benzamide inhibitors of 11beta-hydroxysteroid dehydrogenase type 1 (11beta-HSD1) exhibiting oral activity in an enzyme inhibition ex vivo model” (J Med Chem, 2008)

Legend:
[1] = Metabolic stability in rat liver microsomes assessed as compound remaining at 1 uM after 30 mins; assay type: ADME, Microsome; conditions: read-out: Stability
[2] = target: T1, 11-beta-hydroxysteroid dehydrogenase 1 (Homo sapiens, UniProt P28845); test: Inhibition of human cloned 11beta-HSD1 by scintillation proximity assay
T1 sequence (P28845 whole entry): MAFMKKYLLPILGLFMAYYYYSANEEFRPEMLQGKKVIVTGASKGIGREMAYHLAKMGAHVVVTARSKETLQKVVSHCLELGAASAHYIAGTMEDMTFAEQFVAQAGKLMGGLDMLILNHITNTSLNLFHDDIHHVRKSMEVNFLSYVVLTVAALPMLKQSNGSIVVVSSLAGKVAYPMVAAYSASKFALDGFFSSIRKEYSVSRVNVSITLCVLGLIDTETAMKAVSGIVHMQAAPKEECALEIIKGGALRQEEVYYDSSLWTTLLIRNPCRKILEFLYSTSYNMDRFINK

[3] = Metabolic stability in human liver microsomes assessed as compound remaining at 1 uM after 30 mins; assay type: ADME, Microsome; conditions: read-out: Stability
[4] = target: T1, 11-beta-hydroxysteroid dehydrogenase 1; test: Inhibition of human recombinant 11beta-HSD1 expressed in HEK293 cells; assay type: cell-based
[5] = target: T1, 11-beta-hydroxysteroid dehydrogenase 1; test: Inhibition of human recombinant 11beta-HSD1 expressed in HEK293 cells in presence of 3% human serum albumin; assay type: cell-based
[6] = target: T2, 11-beta-hydroxysteroid dehydrogenase type 2 (Homo sapiens, UniProt P80365); test: Inhibition of 11beta-HSD2 by scintillation proximity assay
T2 sequence (P80365 whole entry): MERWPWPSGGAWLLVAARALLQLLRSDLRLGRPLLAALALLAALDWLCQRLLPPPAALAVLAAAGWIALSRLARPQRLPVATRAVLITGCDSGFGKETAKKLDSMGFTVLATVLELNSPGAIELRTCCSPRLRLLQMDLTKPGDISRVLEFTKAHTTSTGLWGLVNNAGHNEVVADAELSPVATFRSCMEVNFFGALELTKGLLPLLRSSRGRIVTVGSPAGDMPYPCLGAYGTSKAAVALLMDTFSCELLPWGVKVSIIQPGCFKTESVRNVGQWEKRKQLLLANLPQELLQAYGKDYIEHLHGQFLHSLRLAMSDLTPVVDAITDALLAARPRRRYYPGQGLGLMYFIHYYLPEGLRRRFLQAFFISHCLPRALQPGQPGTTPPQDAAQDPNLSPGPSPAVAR

[7] = target: T1, 11-beta-hydroxysteroid dehydrogenase 1; test: Inhibition of 11beta-HSD1 in human adipocytes; assay type: cell-based
[8] = Half life in rat at 0.17 mg/kg, iv; assay type: ADME, organism-based; parameters: dose 0.17 mg/kg, route intravenous; conditions: in vivo
How it was run: (§1)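 Rats were given a single iv dose of 0.17 mg/kg, with a parallel 2.0 mg/kg oral arm. Clearance, half-life, Vdss and AUC were derived from the iv data.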

[9] = Volume of distribution at steady state in rat at 0.17 mg/kg, iv; assay type: ADME, organism-based; parameters: dose 0.17 mg/kg, route intravenous; conditions: in vivo, read-out: Vdss; how it was run: as §1
[10] = Oral bioavailability in rat at 2.0 mg/kg; assay type: ADME, organism-based; conditions: in vivo
How it was run: (§2)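 Oral bioavailability came from a 2.0 mg/kg po dose compared against an iv arm. The iv dose was 0.5 mg/kg in monkey, dog and one rat group, and 0.17 mg/kg in the other rat group.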

Rattus norvegicus [11] = test: AUC in rat at 0.17 mg/kg, iv; assay type: ADME, organism-based, Plasma; parameters: dose 0.17 mg/kg, route intravenous; conditions: in vivo; how it was run: as §1
Rattus norvegicus [12] = test: Clearance in rat at 0.17 mg/kg, iv; assay type: ADME, organism-based; parameters: dose 0.17 mg/kg, route intravenous; conditions: in vivo; how it was run: as §1
Rattus norvegicus [13] = test: AUC in rat at 0.5 mg/kg, iv; assay type: ADME, organism-based, Plasma; parameters: dose 0.5 mg/kg, route intravenous; conditions: in vivo
How it was run: (§3)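 Single iv dose of 0.5 mg/kg in rat, cynomolgus monkey or dog. This dose group was run alongside a 2.0 mg/kg oral arm. Clearance, half-life, Vdss and AUC were taken from the iv arm.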

[14] = Half life in dog at 0.5, iv; assay type: ADME, organism-based, Canis lupus familiaris; conditions: in vivo; how it was run: as §3
Cynomolgus monkey [15] = test: Ex vivo inhibition of 11beta-HSD1 in orally dosed cynomolgus monkey mesenteric fat assessed as [3H][…] production; conditions: Macaca fascicularis, oral
Cynomolgus monkey [16] = test: Clearance in cynomolgus monkey at 0.5 mg/kg, iv; assay type: ADME, organism-based, Macaca fascicularis; parameters: dose 0.5 mg/kg, route intravenous; conditions: in vivo; how it was run: as §3
[17] = Volume of distribution at steady state in dog at 0.5, iv; assay type: ADME, organism-based, Canis lupus familiaris; conditions: in vivo, read-out: Vdss; how it was run: as §3
[18] = Volume of distribution at steady state in rat at 0.5 mg/kg, iv; assay type: ADME, organism-based; parameters: dose 0.5 mg/kg, route intravenous; conditions: in vivo, read-out: Vdss; how it was run: as §3
[19] = Drug level in of cynomolgus monkey mesenteric fat at 10 mg/kg, po; assay type: ADME, organism-based, Macaca fascicularis; parameters: dose 10 mg/kg, route oral; conditions: in vivo
How it was run: (§4)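 Cynomolgus monkeys received an oral dose of 2 or 10 mg/kg and were sacrificed 2 h postdose. Mesenteric fat was excised and compound levels were determined in adipose (ng/g) and in plasma.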

Plasma = test: Drug level in of cynomolgus monkey plasma at 2 mg/kg, po; assay type: ADME, organism-based, Macaca fascicularis; parameters: dose 2 mg/kg, route oral; conditions: in vivo; how it was run: as §4
Canis familiaris [20] = test: Clearance in dog at 0.5 mg/kg, iv; assay type: ADME, organism-based, Canis lupus familiaris; parameters: dose 0.5 mg/kg, route intravenous; conditions: in vivo; how it was run: as §3
Canis familiaris [21] = test: AUC in dog at 0.5, iv; assay type: ADME, organism-based, Canis lupus familiaris, Plasma; conditions: in vivo; how it was run: as §3
[22] = Volume of distribution at steady state in cynomolgus monkey at 0.5, iv; assay type: ADME, organism-based, Macaca fascicularis; conditions: in vivo, read-out: Vdss; how it was run: as §3
[23] = Half life in rat at 0.5 mg/kg, iv; assay type: ADME, organism-based; parameters: dose 0.5 mg/kg, route intravenous; conditions: in vivo; how it was run: as §3
[24] = Drug level in of cynomolgus monkey mesenteric fat at 2 mg/kg, po; assay type: ADME, organism-based, Macaca fascicularis; parameters: dose 2 mg/kg, route oral; conditions: in vivo; how it was run: as §4
[25] = Oral bioavailability in dog at 2.0; assay type: ADME, organism-based, Canis lupus familiaris; conditions: in vivo; how it was run: as §2
[26] = Oral bioavailability in cynomolgus monkey at 2.0; assay type: ADME, organism-based, Macaca fascicularis; conditions: in vivo; how it was run: as §2
[27] = Inhibition of cynomolgus monkey recombinant 11beta-HSD1; parameters: species or system Macaca fascicularis
Cynomolgus monkey [28] = test: AUC in cynomolgus monkey at 0.5, iv; assay type: ADME, organism-based, Macaca fascicularis, Plasma; conditions: in vivo; how it was run: as §3
[29] = Half life in cynomolgus monkey at 0.5, iv; assay type: ADME, organism-based, Macaca fascicularis; conditions: in vivo; how it was run: as §3
Rattus norvegicus [30] = test: Clearance in rat at 0.5 mg/kg, iv; assay type: ADME, organism-based; parameters: dose 0.5 mg/kg, route intravenous; conditions: in vivo; how it was run: as §3
[31] = Clearance in rat; assay type: ADME, organism-based; conditions: in vivo

| Structure (SMILES) | remaining at 0.5 h, 1 µM [1] [%] | IC50 [2] [nM] | remaining at 0.5 h, 1 µM [3] [%] | IC50 [4] [nM] | IC50 [5] [nM] | IC50 [6] [nM] | IC50 [7] [nM] | also measured |
| --- | --- | --- | --- | --- | --- | --- | --- | --- |
| C[C@](O)(c1ccc(C(=O)N(C2CC2)[C@H]2CC[C@@H](c3ccccc3)CC2)cc1)C(F)(F)F | < 5 | 6.1 | 9 | 18 | 123 | > 10000 |  |  |
| C[C@](O)(c1ccc(C(=O)N(C2CC2)[C@H]2CC[C@H](CCC#N)CC2)cc1)C(F)(F)F | 42 | 0.7 | > 90 | 1.3 | 11 | > 10000 | 0.2 | half-life [8]: 0.5 h; Vd [9]: 0.91 L/kg; bioavailability [10]: 83%; AUC (Rattus norvegicus [11]): 393 ng·h/mL; CL (Rattus norvegicus [12]): 21.3 mL/min/kg |
| CC(O)(c1ccc(C(=O)N(CC2CC2)C2CCCCC2)cc1)C(F)(F)F (racemic) | < 5 | 9 | 23 | 38 | 849 |  |  |  |
| C[C@](O)(c1ccc(C(=O)N(C2CC2)[C@H]2CC[C@H](c3ccccc3)CC2)cc1)C(F)(F)F | > 90 | 1.3 | > 90 | 16 | 155 | > 10000 | 9.8 |  |
| C[C@](O)(c1ccc(C(=O)N(C2CC2)[C@H]2CC[C@H](c3ccc(C#N)cc3)CC2)cc1)C(F)(F)F | > 90 | 0.7 | > 90 | 12 | 161 | > 10000 | 3.4 | half-life [8]: 15.7 h; Vd [9]: 2.5 L/kg; bioavailability [10]: 29%; AUC (Rattus norvegicus [11]): 1590 ng·h/mL; CL (Rattus norvegicus [12]): 1.83 mL/min/kg |
| C[C@](O)(c1ccc(C(=O)N(C2CC2)[C@H]2CC[C@H](F)CC2)cc1)C(F)(F)F | 16 | 6.6 | 81 |  | 140 | > 10000 | 4.1 |  |
| C[C@](O)(c1ccc(C(=O)N(CC(F)(F)F)C2CCCCC2)cc1)C(F)(F)F | < 5 | 2.6 | 17 | 24 | 163 |  |  |  |
| C[C@](O)(c1ccc(C(=O)N(C2CC2)[C@H]2CC[C@H](c3cccnc3)CC2)cc1)C(F)(F)F | 51 | 1.4 | > 90 | 5.8 | 124 | > 10000 | 3 | AUC (Rattus norvegicus [13]): 481 ng·h/mL; half-life [14]: 9.3 h; ED50 (Cynomolgus monkey [15]): 2 mg/kg; CL (Cynomolgus monkey [16]): 8.3 mL/min/kg; Vd [17]: 3.5 L/kg; Vd [18]: 6.7 L/kg; Drug uptake [19]: 2890 ng/g; Drug uptake (Plasma): 604 ng/mL; bioavailability [10]: 72%; CL (Canis familiaris [20]): 10 mL/min/kg; AUC (Canis familiaris [21]): 915 ng·h/mL; Vd [22]: 8.1 L/kg; half-life [23]: 4.5 h; Drug uptake [24]: 1211 ng/mL; bioavailability [25]: 4%; bioavailability [26]: 64%; IC50 [27]: 39 nM; AUC (Cynomolgus monkey [28]): 1010 ng·h/mL; half-life [29]: 11.2 h; CL (Rattus norvegicus [30]): 17 mL/min/kg |
| C[C@H]1CCCCN1S(=O)(=O)c1ccc(C(C)(O)C(F)(F)F)cc1 (stereo partly drawn) |  |  |  | 2.1 |  |  |  |  |
| CCN(C(=O)c1ccc([C@](C)(O)C(F)(F)F)cc1)C1CCCCC1 | < 5 | 1.3 | 5 | 1.3 | 25 |  |  | clearance [31]: 51.7 mL/min/kg |
| C[C@](O)(c1ccc(C(=O)N(C2CCCCC2)C2CC2)cc1)C(F)(F)F | < 5 | 0.8 | 81 | 2.4 | 38 | > 10000 |  |  |
